Assay outcomes as filed in PubChem BioAssay.
Hits are enriched below; roughly 5.9% of the tested compounds scored in any of these assays.
IDH1 mut inh – inhibitors of human IDH1 R132H. O75874. IDH1 R132H reductase, diaphorase/resazurin fluorescence, 60 min. inhibition, % at 10 µM. 70,000 compounds, 0.18% hits; in the data active = inhibition above about 34%; inconclusive = no clear call, values can overlap the other calls; inactive = below about 11%;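 also: 0% = DMSO and 100% = no enzyme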
Target sequence (O75874 whole entry R132H): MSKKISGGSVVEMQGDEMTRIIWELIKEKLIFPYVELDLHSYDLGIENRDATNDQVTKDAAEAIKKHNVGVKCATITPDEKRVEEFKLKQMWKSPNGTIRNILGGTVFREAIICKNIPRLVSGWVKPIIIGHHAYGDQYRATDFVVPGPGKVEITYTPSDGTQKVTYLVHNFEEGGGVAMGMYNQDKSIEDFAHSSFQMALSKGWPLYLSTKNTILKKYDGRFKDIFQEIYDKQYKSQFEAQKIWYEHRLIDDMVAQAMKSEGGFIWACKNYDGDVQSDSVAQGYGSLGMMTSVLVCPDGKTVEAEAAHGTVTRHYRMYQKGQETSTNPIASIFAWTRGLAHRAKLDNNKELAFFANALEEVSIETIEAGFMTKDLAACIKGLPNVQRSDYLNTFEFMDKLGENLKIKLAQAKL
Pf Dd2 inh – blocks growth of Plasmodium falciparum Dd2 parasites. P. falciparum Dd2 growth, SYBR Green, 72 h; hits give low values. activity change, % at 10 µM. 94,000 compounds, 2.3% hits; in the data active = activity change below about -80%; inconclusive = no clear call, values can overlap the other calls
KDM4C inh – inhibitors of human demethylase GASC-1 KDM4C | GST-KDM4C 2-372, H3K9me3 peptide, LANCE TR-FRET | inhibition, % at 12.5 µM | 96,000 compounds, 0.15% hits;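 active = mean replicate inhibition above about 25%, with at least 55% of replicates also reaching it, limit read from the data, passing the limit was not always enough; inconclusive = only one of those two conditions met; inactive = neither condition met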
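System: N-terminal GST-fused human GASC-1 (KDM4C) fragment, residues 2-372; amount: enzyme final amount 10 nM; incubation: reaction 30 min RT, detection step 1 h RT; medium: HEPES buffer, pH 7.5, plus ascorbate; technique: LANCE TR-FRET, Eu antibody, ULight-streptavidin, EDTA, ex 340 nm, em 618/671 nm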
T cruzi growth-1 – inhibitors of T. cruzi proliferation | T. cruzi beta-gal in NIH3T3, GalScreen luminescence, 90 h | inhibition, % at 8.34 µM | 77,000 compounds, 5.9% hits | AID 624255;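 active = mean inhibition above about 93%, with at least 55% of replicates each passing it, limit read from the data, passing the limit was not always enough; inconclusive = only one of those two conditions holds; inactive = neither condition holds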
T cruzi growth-2 – inhibitors of T. cruzi proliferation; inhibition, % at 8.35 µM; shares compounds with T cruzi growth-1; T. cruzi beta-gal in NIH3T3, GalScreen luminescence, 90 h; 5,600 compounds, 72% hits;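 active = mean replicate inhibition above about 95% and at least 55% of replicates individually reaching it, limit read from the data; inconclusive = only one of the two criteria is met; inactive = neither criterion is met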
T cruzi growth-3 – blocks T. cruzi growth in NIH3T3 host cells | shares compounds with T cruzi growth-1 | T. cruzi beta-gal in NIH3T3, GalScreen luminescence, 90 h | inhibition, % at 2.09 µM | 5,600 compounds, 21% hits | AID 651740;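 active = mean inhibition above about 95%, with at least 55% of replicates also reaching it, limit read from the data; inconclusive = meets just one of the two conditions; inactive = meets neither condition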;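 also: plate controls were neutral control median for no effect and positive control median for full effect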
NIH3T3 tox – NIH/3T3 (mouse) viability loss; shares compounds with T cruzi growth-1; NIH/3T3 viability, CellTiter-Glo ATP luminescence, 90 h; cytotoxicity (signal decrease), % at 8.35 µM; 5,600 compounds, 14% hits;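 active = mean signal decrease across replicates above about 35% based on untreated-well scatter, with enough replicates individually passing, limit read from the data; inconclusive = no rule stated though some were filed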;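 also: 0% = median of neutral control wells and 100% = median of positive control wells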
NIH3T3 tox 2 – kills mouse NIH/3T3 fibroblasts | shares compounds with T cruzi growth-1 | NIH/3T3 viability, CellTiter-Glo ATP luminescence, 90 h | inhibition, % at 24.9 µM | 5,600 compounds, 56% hits | AID 651744;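 active = mean loss of cell viability signal at or above a set limit, and enough replicates individually reaching it; inconclusive = meets only the mean limit or only the replicate share; inactive = meets neither condition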;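 also: 0% = median of neutral control wells and 100% = median of positive control wells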
The depositor's hits bear a star.

CC(C)c1ccc(OCC(=O)Nc2ccc(Br)cc2C(=O)O)cc1 was read as IDH1 mut inh 0.3.
C[C@@H](NC(=O)C[C@@H]1CC[C@H]2[C@@H](COC[C@H](O)CN2C(=O)Nc2cc(Cl)cc(Cl)c2)O1)c1ccccc1 was read as Pf Dd2 inh -2.0, KDM4C inh 1.0, T cruzi growth-1 100.3*, T cruzi growth-2 103.8*, T cruzi growth-3 90.5, NIH3T3 tox 30.3 and NIH3T3 tox 2 52.3*.
`C[C@H](CO)N1C[C@H](C)[C@@H](CN(C)C(=O)Nc2ccc(F)cc2)Oc2cc(/C=C/c3ccccc3)ccc2S1(=O)=O` gave IDH1 mut inh 0.0, Pf Dd2 inh -66.9, KDM4C inh -3.1, T cruzi growth-1 124.2*, T cruzi growth-2 108.9*, T cruzi growth-3 97.9*, NIH3T3 tox -1.3 and NIH3T3 tox 2 inconclusive.
Screening CC1(C)CC(=O)C2=C(C1)N(Cc1cccnc1)C(=O)C2(NC(=O)c1ccc(Cl)cc1Cl)C(F)(F)F (stereo not given) returned IDH1 mut inh -0.6.
Screening Cc1ccc(NC(=O)Cn2cnc3ccccc3c2=O)cc1C returned IDH1 mut inh 1.3.
`CCCC#Cc1ccc2c(c1)O[C@H](CN(C)Cc1ccccn1)[C@@H](C)CN([C@H](C)CO)S2(=O)=O` gave IDH1 mut inh 0.5, KDM4C inh 0.8, T cruzi growth-1 103.9*, T cruzi growth-2 107.5*, T cruzi growth-3 74.9, NIH3T3 tox 40.5* and NIH3T3 tox 2 68.5*.
Screening C[C@@H]1CN([C@@H](C)CO)S(=O)(=O)c2ccc(C3=CCCC3)cc2O[C@@H]1CN(C)C(=O)c1ccccc1 returned IDH1 mut inh 0.4, Pf Dd2 inh -33.0, KDM4C inh -2.1, T cruzi growth-1 100.0*, T cruzi growth-2 113.6*, T cruzi growth-3 86.4, NIH3T3 tox 13.2 and NIH3T3 tox 2 17.7.
Screening Cc1ccccc1-c1nnc(SCC(=O)Nc2ccc(Oc3ccccc3)cc2)n1C returned IDH1 mut inh 0.2.
For C[C@@H]1CCCCO[C@@H](CN(C)C(=O)Nc2ccc(C(F)(F)F)cc2)[C@@H](C)CN([C@H](C)CO)C(=O)c2cc(NC(=O)Nc3ccc(C(F)(F)F)cc3)ccc2O1 the results were Pf Dd2 inh -0.3, KDM4C inh 1.5, T cruzi growth-1 115.6*, T cruzi growth-2 107.7*, T cruzi growth-3 92.8, NIH3T3 tox 28.5 and NIH3T3 tox 2 inconclusive.
N#C[C@@H]1[C@@H](c2ccc(-c3ccc(F)cc3)cc2)[C@@H](CO)N1c1nc(-c2ccccc2)cs1 was read as Pf Dd2 inh -40.3, KDM4C inh -3.2, T cruzi growth-1 105.2*, T cruzi growth-2 107.9*, T cruzi growth-3 95.7*, NIH3T3 tox 15.7 and NIH3T3 tox 2 13.2.
COc1ccc(-c2nn(C)c(=O)c3ccccc23)cc1CNS(=O)(=O)c1ccc(Cl)cc1 was read as IDH1 mut inh -0.2.
O=C(c1ccc(F)cc1)N1CCCCN2[C@H](C1)[C@@H](c1ccc(-c3ccccc3)cc1)[C@@H]2CO was read as Pf Dd2 inh -48.9, KDM4C inh -0.3 and T cruzi growth-1 67.2.
`C/C=C/c1cnc2c(c1)C(=O)N([C@@H](C)CO)C[C@H](C)[C@H](CN(C)Cc1ccccc1F)O2` gave IDH1 mut inh -0.1, Pf Dd2 inh 4.5 and KDM4C inh -1.8.
Screening N#Cc1ccc(-c2ccc([C@@H]3[C@@H]4CN(S(=O)(=O)c5ccc(-c6ccccc6)cc5)C[C@H]3N4)cc2)cc1 returned Pf Dd2 inh -73.7 and KDM4C inh 3.0.
